Assay results published in ChEMBL document CHEMBL1177654, “[d4U]-spacer-[HI-236] double-drug inhibitors of HIV-1 reverse-transcriptase” (Bioorg Med Chem, 2010).

Tests used:
MT2 = assay: Cytotoxicity against human MT2 cells after 5 days by MTT assay; assay type: cell-based; conditions: mt2, 120 h
In short: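 Mock-infected MT-2 cells (1 × 10^5 cells/mL) grown 5 days in RPMI 1640 with 10% dFBS and kanamycin at varying compound concentrations, in triplicate. Viability read by MTT (5 h), then acidified isopropanol lysis and absorbance at 595 nm. Triplicate averages plotted against concentration; CC50 is the concentration reducing viable cells by 50%.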

[1] = biological target: Human immunodeficiency virus type 1 reverse transcriptase (Human immunodeficiency virus 1, UniProt Q72547); assay: Inhibition of HIV1 reverse transcriptase-mediated thymidine incorporation into D23/D36 primer-template preincubated for 15 mins by polyacrylamide gel-electrophoresis
In short: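 RT at 6 nM active sites (from pre-steady-state active-site titration) pre-incubated ≥15 min with 1 μM 5′-radiolabelled D23/D36 primer/template, then ≥15 min on ice with inhibitor (DMSO held constant, <2%; DMSO-only control). Reaction started with 5 μM dTTP plus 10 mM MgCl2 (final concentrations), 15 min at 37 °C, quenched with 0.3 M EDTA. Products resolved on 20% denaturing PAGE. IC50 taken from a hyperbolic fit of product versus inhibitor concentration.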

[2] = test system: Human immunodeficiency virus 1; assay: Antiviral activity against HIV1 3B infected in human MT-2 cells assessed as inhibition of viral-mediated cell death after 5 days by MTT assay; assay type: functional, organism-based; conditions: Human immunodeficiency virus 1, 3B, MT2, 120 h
In short: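 MT-2 cells at 1 × 10^5 cells/mL infected with wild-type HIV-IIIB at MOI 0.1, cultured 5 days in RPMI 1640 with 10% dFBS and kanamycin across varying compound concentrations in triplicate. MTT added for 5 h, cells lysed with acidified isopropanol, absorbance read at 595 nm. Triplicate averages plotted as dose-response curves; EC50 is the concentration inhibiting viral-mediated cell death by 50%.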

Compound: COc1ccc(OC)c(CCNC(=S)Nc2ccc(Br)cn2)c1
- CC50 (MT2): > 1 µM
- IC50 [1]: 0.038 µM

Compound: COc1ccc(OCCOCCOCC#Cc2cn([C@H]3C=C[C@@H](CO)O3)c(=O)[nH]c2=O)c(CCNC(=S)Nc2ccc(Br)cn2)c1
- CC50 (MT2): 43 µM
- EC50 [2]: 1.9 µM
- IC50 [1]: 0.85 µM

Compound: Cc1cn([C@H]2C=C[C@@H](CO)O2)c(=O)[nH]c1=O [STAVUDINE]
- CC50 (MT2): > 100 µM
- EC50 [2]: 2.3 µM
- IC50 [1]: 9.6 µM

Compound: COC(=O)[C@H](C)NP(=O)(OC[C@@H]1C=C[C@H](n2cc(C#CCOCCOCCOCCOCCOc3ccc(OC)cc3CCNC(=S)Nc3ccc(Br)cn3)c(=O)[nH]c2=O)O1)Oc1ccc(C)cc1 (stereo not given in full)
- CC50 (MT2): 11 µM
- EC50 [2]: 2.9 µM
- IC50 [1]: 2.3 µM

Compound: COc1ccc(OCCOCCOCCOCCOCC#Cc2cn([C@H]3C=C[C@@H](CO)O3)c(=O)[nH]c2=O)c(CCNC(=S)Nc2ccc(Br)cn2)c1
- CC50 (MT2): 18 µM
- EC50 [2]: 3.1 µM
- IC50 [1]: 1.4 µM

Compound: COc1ccc(OCCOCC#Cc2cn([C@H]3C=C[C@@H](CO)O3)c(=O)[nH]c2=O)c(CCNC(=S)Nc2ccc(Br)cn2)c1
- CC50 (MT2): 38 µM
- EC50 [2]: 1.3 µM
- IC50 [1]: 0.575 µM

Compound: COc1ccc(OCCC#Cc2cn([C@H]3C=C[C@@H](CO)O3)c(=O)[nH]c2=O)c(CCNC(=S)Nc2ccc(Br)cn2)c1
- CC50 (MT2): 17 µM
- EC50 [2]: 0.25 µM
- IC50 [1]: 0.061 µM
